The results in this text go back to ChEMBL document CHEMBL1914409, “Cytotoxicity and gene expression profiles of novel synthesized steroid derivatives as chemotherapeutic anti-breast cancer agents” (Bioorg Med Chem, 2011).

The term IC50 denotes the concentration that inhibits the measured activity by half.

The subject of experiment [1] is MCF7. The experiment is described as follows: Reduction in AP-2 gamma mRNA expression in human MCF7 cells by RT-PCR relative to control. It is filed as functional, cell-based. The method in brief: (§1)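 RNA taken from MCF-7 cells after 48 h treatment in the cytotoxicity study, then oligo(dT)-primed reverse transcription (25 °C 10 min, 42 °C 1 h). Semi-quantitative PCR run with VEGF 40 cycles (59 °C annealing), CYP19 50 cycles (60 °C), hAP-2γ 20 cycles (65 °C) and β-actin 40 cycles (60 °C). Gel band intensity expressed as a ratio to β-actin; P<0.05.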

In experiment [2] the test system is MCF7. Description: Reduction in VEGF mRNA expression in human MCF7 cells by RT-PCR relative to control. The class given is functional, cell-based. The method in brief: as §1
The subject of experiment [3] is MCF7. Description: Reduction in CYP19 mRNA expression in human MCF7 cells by RT-PCR relative to control. It is filed as functional, cell-based. The method in brief:
as §1

Experiment [4] relates to MCF7. Description: Cytotoxicity against human MCF7 cells assessed as growth inhibition after 48 hrs by SRB assay. The class given is functional, cell-based. The note with it: MCF7, 48 h. The method in brief: (§2)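 MCF-7 (ATCC) kept in RPMI-1640 with penicillin/streptomycin and FBS, used at 90% confluence and seeded at 5×10^4–10^5 cells/well. Exposed to 5, 12.5, 25 or 50 µg/mL of compound in DMSO for 24, 48 or 72 h, with vehicle-treated controls and 6 wells per concentration. Cells fixed in cold TCA and stained with 0.4% SRB; dye taken up in 10 mM Tris pH 10.5 and read at 564 nm. Result given as % growth inhibition versus control.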

Experiment [5] relates to MCF7. The experiment is described as follows: Cytotoxicity against human MCF7 cells assessed as growth inhibition after 72 hrs by SRB assay. The class given is functional, cell-based. The note with it: MCF7, 72 h. The method in brief: as §2
(Sulforhodamine B stains cellular protein and so reports cell mass.)

The subject of experiment [6] is MCF7. The experiment is described as follows: Cytotoxicity against human MCF7 cells assessed as growth inhibition at 25 ug/ml after 48 hrs by SRB assay. The class given is functional, cell-based. The method in brief: as §2
Experiment [7] concerns MCF7. The experiment is described as follows: Cytotoxicity against human MCF7 cells assessed as growth inhibition at 50 ug/ml after 48 hrs by SRB assay. The class given is functional, cell-based. The method in brief:
as §2

The subject of experiment [8] is MCF7. Description: Cytotoxicity against human MCF7 cells assessed as growth inhibition at 5 ug/ml after 72 hrs by SRB assay relative to control. It is filed as functional. The method in brief:
as §2

Experiment [9] relates to MCF7. Description: Cytotoxicity against human MCF7 cells assessed as growth inhibition after 24 hrs by SRB assay. It is filed as functional, cell-based. The following applies: MCF7, 24 h. The method in brief: as §2
In experiment [10] the test system is MCF7. Description: Cytotoxicity against human MCF7 cells assessed as growth inhibition at 25 ug/ml after 24 hrs by SRB assay. It is filed as functional. The method in brief: as §2
Experiment [11] concerns MCF7. Description: Cytotoxicity against human MCF7 cells assessed as growth inhibition at 50 ug/ml after 24 hrs by SRB assay. The class given is functional, cell-based. The method in brief: as §2
The test system of experiment [12] is MCF7. The experiment is described as follows: Cytotoxicity against human MCF7 cells assessed as growth inhibition at 12.5 ug/ml after 72 hrs by SRB assay. The class given is functional. The following applies: MCF7, 72 h, read-out: GI. The method in brief:
as §2

For experiment [13], the system named is MCF7. Description: Cytotoxicity against human MCF7 cells assessed as growth inhibition at 5 ug/ml after 48 hrs by SRB assay. It is filed as functional, cell-based. The method in brief: as §2
The subject of experiment [14] is MCF7. Description: Cytotoxicity against human MCF7 cells assessed as growth inhibition at 12.5 ug/ml after 24 hrs by SRB assay. It is filed as functional. The method in brief: as §2
Experiment [15] deals with MCF7. Description: Cytotoxicity against human MCF7 cells assessed as growth inhibition at 12.5 ug/ml after 48 hrs by SRB assay. The class given is functional, cell-based. The method in brief:
as §2

Each structure is given as a SMILES string. The source made the active and inactive calls. The calls are words filed in the database; no cut-off is given here.

As to `COc1cccc2c1C(=O)c1c(O)c3c(c(O)c1C2=O)C[C@@](O)(C(=O)CO)C[C@@H]3O[C@H]1C[C@H](N)[C@H](O)[C@H](C)O1`, the result with MCF7 [1], in the experiment with MCF7 [2] and in the experiment on MCF7 [3] was Active.
`C[C@]12CC[C@H]3[C@@H](CCC4=CC(=O)CC[C@@]43C)[C@@H]1CC[C@@H]2n1c(=S)n(-c2ccccc2)c(=O)c2cc(F)ccc21`: the result in the experiment with MCF7 [1], in the experiment on MCF7 [2] and in the experiment with MCF7 [3] was Active. Besides, the IC50 with MCF7 [4] turned out to be 11.5 µM; in the experiment with MCF7 [5], 16 µM; in the experiment on MCF7 [9], 17.7 µM. Moreover, the “growth inhibition (GI)” value in the experiment with MCF7 [6], in the experiment on MCF7 [7], in the experiment with MCF7 [8], in the experiment with MCF7 [10] and in the experiment with MCF7 [11] was “Active” in each case.
`CC(=O)O[C@H]1CC[C@@]2(C)[C@@H](CC[C@@H]3[C@@H]2CC[C@]2(C)c4nc(CC#N)sc4C[C@@H]32)C1`: the result with MCF7 [1], in the experiment with MCF7 [2] and in the experiment with MCF7 [3] was Active. In addition, the inhibition of growth at 12.5 µg/mL in the experiment with MCF7 [12] is 91%; with MCF7 [14] (MCF7, 24 h, read-out: GI) it was 91%. The values for the IC50 in the experiment on MCF7 [4], in the experiment with MCF7 [5] and in the experiment with MCF7 [9] were 2.5 µM, 2.9 µM and 2.9 µM, respectively. Also, the “growth inhibition (GI)” value with MCF7 [6], in the experiment with MCF7 [7], with MCF7 [13], in the experiment on MCF7 [11] and with MCF7 [15] was “Active” throughout. In addition, in the experiment on MCF7 [8] (MCF7, 72 h, read-out: GI), the inhibition of growth at 5 µg/mL was 93%. Moreover, the inhibition of growth at 25 µg/mL in the experiment on MCF7 [10] (MCF7, 24 h, read-out: GI) is 85%.
With `CC(=O)O[C@H]1CC[C@@]2(C)[C@@H](CC[C@@H]3[C@@H]2CC[C@]2(C)/C(=N/c4ccc(S(=O)(=O)N(CCO)c5ncccn5)cc4)CC[C@@H]32)C1`, the outcome with MCF7 [1], in the experiment on MCF7 [2] and in the experiment on MCF7 [3] was Active. Further, the IC50 in the experiment on MCF7 [4] turned out to be 7.5 µM; with MCF7 [5], 10 µM; with MCF7 [9], 14.7 µM. The “growth inhibition (GI)” value in the experiment with MCF7 [6], in the experiment on MCF7 [8], in the experiment with MCF7 [10], with MCF7 [11], in the experiment with MCF7 [14] and in the experiment on MCF7 [15] was “Active” each time. The “growth inhibition (GI)” value in the experiment on MCF7 [7] was “inactive”.
In the case of `C[C@]12CC[C@H](O)C[C@@H]1CC[C@@H]1[C@@H]2CC[C@@]2(C)[C@H]1CC[C@]21OC1C(=O)c1ccccc1` (stereo partly specified), the result in the experiment on MCF7 [1], with MCF7 [2] and with MCF7 [3] was Active. Besides, the IC50 with MCF7 [4] stood at 7.3 µM; in the experiment on MCF7 [5] it was 17.3 µM; with MCF7 [9], 17.1 µM. Also, the “growth inhibition (GI)” value in the experiment on MCF7 [6], in the experiment with MCF7 [7], in the experiment with MCF7 [8], with MCF7 [10], in the experiment on MCF7 [11] and with MCF7 [14] was “Active” in each case. Also, the “growth inhibition (GI)” value in the experiment with MCF7 [15] is “Active”.
For `CC(=O)O[C@H]1CC[C@@]2(C)[C@@H](CC[C@@H]3[C@@H]2CC[C@]2(C)/C(=N/C4CCNN=C4O)CC[C@@H]32)C1` (stereo partly specified), the result in the experiment with MCF7 [1], with MCF7 [2] and in the experiment on MCF7 [3] was Active. Moreover, the IC50 with MCF7 [4] stood at 9.9 µM; in the experiment with MCF7 [5] it was 11.5 µM; with MCF7 [9], 18.5 µM. Besides, the “growth inhibition (GI)” value in the experiment on MCF7 [6], in the experiment on MCF7 [7], with MCF7 [8], with MCF7 [10], with MCF7 [11] and in the experiment with MCF7 [15] was “Active” throughout.
`C[C@]12CC[C@H]3[C@@H](CCC4=CC(=O)CC[C@@]43C)[C@@H]1CC[C@@H]2n1c(=S)n(-c2ccccc2)c(=O)c2ccccc21`: the outcome with MCF7 [1], with MCF7 [2] and with MCF7 [3] was Active. Besides, the IC50 with MCF7 [4] was 12.5 µM; in the experiment on MCF7 [5], 17.5 µM; with MCF7 [9], 13.1 µM. Besides, the “growth inhibition (GI)” value in the experiment with MCF7 [6], with MCF7 [7], in the experiment with MCF7 [8], in the experiment with MCF7 [10], with MCF7 [11] and in the experiment with MCF7 [14] was “Active” in each case.
With `C[C@]12CC[C@H]3[C@@H](CCC4=C[C@]5(CC[C@@]43C)OC5C(=O)c3ccccc3)[C@@H]1CC[C@@H]2O` (stereo partly specified), the result with MCF7 [1], in the experiment with MCF7 [2] and with MCF7 [3] was Active. Also, the figures for the IC50 in the experiment with MCF7 [4], in the experiment with MCF7 [5] and with MCF7 [9] were 16 µM, 12 µM and 15.1 µM, respectively. Moreover, in the experiment on MCF7 [6], the “growth inhibition (GI)” value was “inactive”. Also, the “growth inhibition (GI)” value in the experiment on MCF7 [7], with MCF7 [8], in the experiment with MCF7 [10], in the experiment on MCF7 [11] and in the experiment on MCF7 [14] was “Active” each time.
